Laboratory results reported in ChEMBL document CHEMBL4808187, “Antiarrhythmic Hit to Lead Refinement in a Dish Using Patient-Derived iPSC Cardiomyocytes” (J Med Chem, 2021).
The source made the active and inactive calls. No cut-off for these calls is given here.

Legend:
[1] = Chemical stability in pH 7.4 phosphate buffer assessed as half life at 100 uM by RP-HPLC analysis; format: physicochemical
[2] = Chemical stability in pH 3 phosphate buffer assessed as half life at 100 uM by RP-HPLC analysis; format: physicochemical
[3] = Inhibition of sodium channel (unknown origin) expressed in HEK cells assessed as reduction in late inward sodium current by automated patch clamp method; format: cell-based; conditions: Homo sapiens, HEK293
[4] = Antiarrhythmic activity in hiPSC-CMs assessed as fold prolongation of action potential relative to control; conditions: human, ipsc-cm
[5] = Antiarrhythmic activity in hiPSC-CMs assessed as cessation dose of cell beating; conditions: human, ipsc-cm
[6] = (§1) Antiarrhythmic activity in patient-derived hiPSC-CMs carrying LQT3 mutation assessed as cessation dose for cell beating; format: functional, Homo sapiens, iPSC-CM
Homo sapiens = species on record: Homo sapiens; assay: Selectivity index, ratio of IC50 for potassium channel (unknown origin) expressed in CHO cells assessed as reduction in potassium current to IC50 for sodium channel (unknown origin) expressed in HEK cells assessed as reduction in late inward sodium current
[7] = (§2) Antiarrhythmic activity in patient-derived hiPSC-CMs carrying LQT3 mutation assessed as fold shortening of action potential duration relative to control; format: functional, Homo sapiens, iPSC-CM
[8] = Antiarrhythmic activity in patient-derived hiPSC-CMs carrying LQT3 mutation assessed as shortening of action potential duration; format: functional, Homo sapiens; conditions: ipsc-cm
[9] = Antiarrhythmic activity in hiPSC-CMs assessed as dose for induction of early after depolarizations; conditions: human, ipsc-cm
[10] = Antiarrhythmic activity in hiPSC-CMs assessed as prolongation of action potential; set-up: species or system Homo sapiens, iPSC-CM
[11] = (§3) Antiarrhythmic activity in patient-derived hiPSC-CMs carrying LQT3 mutation assessed as shortening dose of action potential; format: functional, Homo sapiens, iPSC-CM
[12] = Inhibition of potassium channel (unknown origin) expressed in CHO cells assessed as reduction in potassium current by automated patch clamp method; format: cell-based
[13] = Inhibition of sodium channel (unknown origin) expressed in HEK cells assessed as reduction in peak sodium current by automated patch clamp method; format: cell-based; conditions: Homo sapiens, HEK293
iPSC-CM [14] = assay: as §1; format: functional; conditions: Homo sapiens
iPSC-CM [15] = assay: as §2; format: functional; conditions: Homo sapiens
iPSC-CM [16] = assay: as §3; format: functional; conditions: Homo sapiens
[17] = AUC in Sprague-Dawley rat at 5 mg/kg, iv measured upto 25 hrs by LCMS analysis; format: ADME, organism-based; set-up: route intravenous, dose 5 mg/kg, time <=25; conditions: in vivo
[18] = Oral bioavailability in Sprague-Dawley rat at 25 mg/kg measured upto 25 hrs by LCMS analysis; format: ADME, organism-based; conditions: in vivo
[19] = Half life in Sprague-Dawley rat at 5 mg/kg, iv measured upto 25 hrs by LCMS analysis; format: ADME, organism-based; conditions: in vivo
Cytochrome P450 3A4 = Cytochrome P450 3A4 (Homo sapiens, UniProt P08684); assay: Drug metabolism assessed as human CYP3A4-mediated metabolism per ug protein; format: ADME; conditions: recombinant enzyme
Cytochrome P450 3A4, sequence (P08684 whole entry): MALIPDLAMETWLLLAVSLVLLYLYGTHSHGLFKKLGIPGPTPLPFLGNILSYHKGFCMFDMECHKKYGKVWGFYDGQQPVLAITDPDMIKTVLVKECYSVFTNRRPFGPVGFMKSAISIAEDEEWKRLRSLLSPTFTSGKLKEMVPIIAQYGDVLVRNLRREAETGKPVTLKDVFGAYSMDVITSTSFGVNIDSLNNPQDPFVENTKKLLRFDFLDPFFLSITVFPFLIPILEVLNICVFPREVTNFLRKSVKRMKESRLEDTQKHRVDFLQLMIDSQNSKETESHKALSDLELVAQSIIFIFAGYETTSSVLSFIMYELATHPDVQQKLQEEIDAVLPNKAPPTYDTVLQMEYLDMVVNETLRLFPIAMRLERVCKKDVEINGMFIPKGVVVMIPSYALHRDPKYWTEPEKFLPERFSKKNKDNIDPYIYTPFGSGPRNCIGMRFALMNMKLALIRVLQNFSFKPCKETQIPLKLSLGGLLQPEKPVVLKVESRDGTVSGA

[20] = Tmax in Sprague-Dawley rat at 25 mg/kg, po measured upto 25 hrs by LCMS analysis; format: ADME, organism-based; conditions: in vivo
[21] = AUC in Sprague-Dawley rat at 25 mg/kg, po measured upto 25 hrs by LCMS analysis; format: ADME, organism-based; set-up: route oral, dose 25 mg/kg, time <=25; conditions: in vivo
Cytochrome P450 3A5 = Cytochrome P450 3A5 (Homo sapiens, UniProt P20815); assay: Drug metabolism assessed as human CYP3A5-mediated metabolism per ug protein; format: ADME; conditions: recombinant enzyme
Cytochrome P450 3A5, sequence (P20815 whole entry): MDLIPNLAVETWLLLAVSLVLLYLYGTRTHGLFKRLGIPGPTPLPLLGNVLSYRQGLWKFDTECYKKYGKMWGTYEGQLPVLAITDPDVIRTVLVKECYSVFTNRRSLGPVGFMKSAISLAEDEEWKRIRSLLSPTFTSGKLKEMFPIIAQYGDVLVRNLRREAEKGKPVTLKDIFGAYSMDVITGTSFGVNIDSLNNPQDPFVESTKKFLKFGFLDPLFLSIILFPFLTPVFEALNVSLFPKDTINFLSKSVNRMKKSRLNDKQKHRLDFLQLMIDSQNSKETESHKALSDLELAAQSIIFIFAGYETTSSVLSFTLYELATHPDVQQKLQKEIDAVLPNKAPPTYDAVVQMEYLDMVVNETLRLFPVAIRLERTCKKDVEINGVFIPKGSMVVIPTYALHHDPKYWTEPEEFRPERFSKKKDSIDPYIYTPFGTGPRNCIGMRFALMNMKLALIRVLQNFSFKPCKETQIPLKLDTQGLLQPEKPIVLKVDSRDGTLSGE

[22] = Cmax in Sprague-Dawley rat at 25 mg/kg, po measured upto 25 hrs by LCMS analysis; format: ADME, organism-based; set-up: route oral, dose 25 mg/kg, time <=25; conditions: in vivo
[23] = Tmax in Sprague-Dawley rat at 5 mg/kg, iv measured upto 25 hrs by LCMS analysis; format: ADME, organism-based; conditions: in vivo
[24] = Cmax in Sprague-Dawley rat at 5 mg/kg, iv measured upto 25 hrs by LCMS analysis; format: ADME, organism-based; set-up: route intravenous, dose 5 mg/kg, time <=25; conditions: in vivo
Cytochrome P450 2D6 = Cytochrome P450 2D6 (Homo sapiens, UniProt P10635); assay: Drug metabolism assessed as human CYP2D6-mediated metabolism per ug protein; format: ADME; conditions: recombinant enzyme
Cytochrome P450 2D6, sequence (P10635 whole entry): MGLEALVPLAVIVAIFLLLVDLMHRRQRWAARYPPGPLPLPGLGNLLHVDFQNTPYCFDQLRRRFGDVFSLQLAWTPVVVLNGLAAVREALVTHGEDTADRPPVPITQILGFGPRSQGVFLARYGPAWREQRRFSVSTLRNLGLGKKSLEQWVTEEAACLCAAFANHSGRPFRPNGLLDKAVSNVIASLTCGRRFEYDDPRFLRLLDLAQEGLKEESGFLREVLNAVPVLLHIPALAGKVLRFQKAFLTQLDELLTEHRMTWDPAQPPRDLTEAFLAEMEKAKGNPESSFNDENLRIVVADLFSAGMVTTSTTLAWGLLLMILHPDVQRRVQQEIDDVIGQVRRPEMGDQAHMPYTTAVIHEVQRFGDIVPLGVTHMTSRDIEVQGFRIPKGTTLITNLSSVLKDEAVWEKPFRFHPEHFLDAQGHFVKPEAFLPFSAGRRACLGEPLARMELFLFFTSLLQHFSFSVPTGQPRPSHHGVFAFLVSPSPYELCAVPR

[25] = Half life in Sprague-Dawley rat at 25 mg/kg, po measured upto 25 hrs by LCMS analysis; format: ADME, organism-based; conditions: in vivo
[26] = Potency index, ratio of mexiletine EC50 to test compound EC50 for antiarrhythmic activity in hiPSC-CMs expressing LQT3 mutation assessed as shortening of action potential duration; format: functional, Homo sapiens, iPSC-CM
[27] = Metabolic stability in human liver microsomes assessed as half life at 50 uM measured upto 60 mins by HPLC method; format: ADME, Microsome
Outline: (§4)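 Human liver microsomes (0.4–0.5 mg protein) or S-9 (1 mg) with 50 μM compound in 50 mM potassium phosphate pH 7.4 plus NADPH-generating system, 37 °C shaking for 0, 7, 15, 30, 60 min; stopped with cold acetonitrile; HPLC C18, isocratic water/acetonitrile with 0.05% TFA, UV 275.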

[28] = Metabolic stability in human liver S9 fraction assessed as compound remaining at 50 uM after 1 hr by HPLC method; format: ADME, subcellular; conditions: read-out: Stabilty; outline: as §4
[29] = Homo sapiens, iPSC-CM, read-out: EC50

| Structure (SMILES) | Activity [5] | Activity [6] [µM] | fold change (FC) [7] | EC50 ([8]; read-out: EC50) [µM] | Activity [9] | EC50 [10, 29] [µM] | Activity [11] [µM] | Activity (iPSC-CM [14]) | EC50 [8] | Activity (iPSC-CM [16]) | EC50 ([10]; ipsc-cm) | also measured |
| --- | --- | --- | --- | --- | --- | --- | --- | --- | --- | --- | --- | --- |
| Cc1ccccc1OCC(N)c1ccccc1.Cl (racemic) | – | – | – | – | – | – | – | – | – | – | – | half-life at 100 µM [1]: > 720 h; half-life at 100 µM [2]: > 360 h |
| Cc1cccc(C)c1OCC(N)C1CC1.Cl (stereo not given) | Not Active | 200 | 1.162 | 0.8 | 66 µM | 8 | 22 | – | – | – | – | IC50 [3]: 7.4 µM; fold change (FC) [4]: 2.805; Ratio IC50 (Homo sapiens): 4.1; IC50 [12]: 30.1 µM; IC50 [13]: 130 µM |
| COc1ccccc1OCC(C)N.Cl (stereo not given) | Not Active | – | – | – | 133 µM | 97.8 | – | inactive | Not Active | inactive | – | fold change (FC) (iPSC-CM [15]): inactive |
| Cc1cccc(C)c1OCC(C)N (stereo not given) [MEXILETINE] | Not Active | – | – | 1.8 | 200 µM | 20.4 | 22 | inactive | – | – | – | AUC [17]: 447 ng·h/mL; bioavailability [18]: 37%; t1/2 [19]: 10.6 h; Drug metabolism (Cytochrome P450 3A4): 46.2 pmol/min; Tmax [20]: 1 h; AUC [21]: 839 ng·h/mL; Drug metabolism (Cytochrome P450 3A5): 48.8 pmol/min; Cmax [22]: 167 ng/mL; Tmax [23]: 0.17 h; Cmax [24]: 289 ng/mL; IC50 [12]: 53.7 µM; Drug metabolism (Cytochrome P450 2D6): 6 pmol/min; t1/2 [25]: 11 h |
| CC(=O)NC(C)COc1c(C)cccc1C.Cl (stereo not given) | Not Active | – | – | – | Not Active | – | – | inactive | Not Active | inactive | Not Active | fold change (FC) (iPSC-CM [15]): inactive |
| Cc1cccc(C)c1OCC(N)c1ccc(C(F)(F)F)cc1.Cl (stereo not given) | 66 µM | 66 | 1.48 | 1.4 | Not Active | – | 22 | – | – | – | Not Active | Ratio EC50 [26]: 7 |
| Cc1ccccc1OC[C@@H](N)c1ccccc1.Cl | – | – | – | – | – | – | – | – | – | – | – | half-life at 50 µM [27]: 2.27 h; remaining at 1 h, 50 µM [28]: > 95% |
| COc1ccc(C(N)COc2c(C)cccc2C)cc1.Cl (stereo not given) | 66 µM | 66 | 1.425 | – | Not Active | – | 7.4 | – | Not Active | – | Not Active | Ratio EC50 [26]: 7 |
| CCNC(C)COc1c(C)cccc1C.Cl (stereo not given) | Not Active | – | – | – | 133 µM | 21.5 | – | inactive | Not Active | inactive | – | – |
| Cc1cccc(C)c1OCC(C)NCCc1ccccc1.Cl (stereo not given) | 133 µM | 7.4 | 1.706 | – | 22 µM | 2.5 | 2.5 | – | Not Active | – | – | Ratio EC50 [26]: 28 |
| Cc1cccc(C)c1OCC(C)Nc1ccccc1.Cl (stereo not given) | Not Active | – | – | – | Not Active | – | – | inactive | Not Active | inactive | Not Active | – |
| Cc1cc(C)cc(OCC(N)c2ccccc2)c1.Cl (racemic) | 66 µM | 66 | 1.279 | < 0.8 | Not Active | – | 7.4 | – | – | – | Not Active | IC50 [3]: 0.2 µM; Ratio IC50 (Homo sapiens): 31; Drug metabolism (Cytochrome P450 3A4): Metabolite_Notdetected; half-life at 100 µM [1]: > 720 h; Drug metabolism (Cytochrome P450 3A5): Metabolite_Notdetected; IC50 [12]: 6.2 µM; Drug metabolism (Cytochrome P450 2D6): 6.9 pmol/min; IC50 [13]: 20.1 µM |
